KCNK9 block: human KCNK9 channel inhibition | HEK293 KCNK9, FluxOR thallium flux fluorescence; hits give low values | B-score at 10 µM | Q9NPC2 | 310,000 compounds, 1.2% hits;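 active = ratio B-score over 3 SD below the library mean, with starting fluorescence within 5 SD of its mean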;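 note: negative B-score means less thallium flux so channel inhibition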
KCNQ1 inh: blocks the human KCNQ1 potassium channel; B-score at 10 µM; AID 2642; 310,000 compounds, 1.3% hits; CHO-K1 KCNQ1, FluxOR thallium flux fluorescence; hits give high values;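 active = compounds whose thallium flux B-score, printed positive for inhibition, exceeds three library SD while starting fluorescence stays within three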;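 note: channel opened by potassium depolarization with thallium stimulus after 20 min compound exposure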
KCNK3 inh: human KCNK3 channel inhibition, primary screen; 340,000 compounds, 0.84% hits; CHO-KCNK3 thallium flux, FluxOR fluorescence; hits give low values; O14649; B-score at 10 µM;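 active = B-score under library mean minus 4 SD, starting fluorescence ratio at most library mean plus 5 SD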;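 note: more negative B-score means stronger inhibition of thallium flux through KCNK3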
Target sequence (O14649 whole entry, looked up): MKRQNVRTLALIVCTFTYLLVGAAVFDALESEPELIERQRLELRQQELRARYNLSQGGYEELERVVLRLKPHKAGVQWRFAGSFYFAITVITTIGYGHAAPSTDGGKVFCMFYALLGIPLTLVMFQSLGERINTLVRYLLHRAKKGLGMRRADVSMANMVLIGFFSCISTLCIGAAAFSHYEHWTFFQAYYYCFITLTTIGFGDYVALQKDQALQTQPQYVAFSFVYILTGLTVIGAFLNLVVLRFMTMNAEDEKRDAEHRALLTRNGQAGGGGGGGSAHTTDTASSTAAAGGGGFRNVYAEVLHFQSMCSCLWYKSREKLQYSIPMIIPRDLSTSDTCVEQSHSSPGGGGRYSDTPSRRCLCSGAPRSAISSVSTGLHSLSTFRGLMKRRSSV
KCNQ1 pot: human KCNQ1 channel potentiation or activation; 310,000 compounds, 0.35% hits; CHO-K1 KCNQ1, thallium flux FluxOR fluorescence; hits give high values; B-score at 10 µM; P51787;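 active = fluorescence ratio B-score, a plate-corrected score, at least three library SD, with initial intensity B-score within 5 SD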
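Medium – assay buffer, equal DMSO in all wells · Material – CHO-K1 cell line with stable KCNQ1 potassium channel expression · Signal – kinetic FluxOR thallium fluorescence, 10-s 1-Hz baseline, 110-s post-stimulus read · Compound – single concentration per compound, DMSO matched to controls · Schedule – 37 °C overnight plating, 90-min dark dye load, 20-min compound pretreatment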
hERG protect: compounds protecting human hERG from proarrhythmic drug block. Q12809. CHO-hERG, FluxOR thallium flux, dofetilide IC70 present. activation (rescue from dofetilide block), less the hit threshold, % at 10 µM. 310,000 compounds, 0.51% hits;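 active = activation above the mean of controls blocked by dofetilide plus 5 SD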;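 note: thallium influx through hERG after potassium depolarization seen as dye fluorescence rise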
KCC2 mod: KCC2 (human) Cl- transport modulation; KCC2 cells, thallium flux FluoZin-2 fluorescence; Q9H2X9; B-score of Tl+ flux slope (higher = more flux/activation; lower = inhibition) at 10 µM; 190,000 compounds, 2.2% hits;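 active = thallium flux slope and its plate-corrected score both differing from the plate sample mean at a set confidence after two filtering rounds, in either direction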;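 note: slope of fluorescence scaled to starting intensity during 10 to 20 s after thallium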
KCNK9 block conf: human KCNK9 inhibitor confirmation; shares compounds with KCNK9 block; HEK293 KCNK9 cells, FluxOR thallium flux fluorescence; 4,900 compounds, 43% hits; inhibition, % at 10 µM;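 active = thallium signal inhibited by more than 5 SD of the compound-free buffer control wells, on both duplicate plates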;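 note: 0% = assay buffer control wells without compound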
Kir2-1 spec: selectivity of KCNK9 modulators against mouse Kir2.1; shares compounds with KCNK9 block; Kir2.1 cells, FluxOR thallium flux fluorescence; inhibition, % at 10 µM; 4,900 compounds, 4% hits; AID 492993;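 active = thallium signal drop more than 5 SD beyond the mean of the no-compound control wells, seen in both duplicate plates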;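 note: signal is fluorescence rise after thallium addition divided by baseline fluorescence; plate controls were assay buffer only for no effect and full block by chlorpromazine control for full effect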
KCNK9 uninduced: second check of KCNK9 modulator effects in non-induced HEK293 cells. shares compounds with KCNK9 block. FluxOR thallium flux. inhibition, % at 10 µM. 4,900 compounds, 40% hits. AID 492997;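 active = thallium signal drop beyond 5 SD of the untreated control mean, on both duplicate plates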;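 note: plate controls were buffer only IC0 wells for no effect and SID17386958 at its maximal inhibitory level for full effect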
An asterisk follows results filed as active; i = inactive; x = not tested or not shown. This is a sample that favours compounds with a hit; in the whole collection about 4.1% have one here.

SMILES | KCNK9 block | KCNQ1 inh | KCNK3 inh | KCNQ1 pot | hERG protect | KCC2 mod | KCNK9 block conf | Kir2-1 spec | KCNK9 uninduced
CCOC(=O)C1=C(C)N(c2ccccc2)C(=O)/C1=C\c1ccco1 | i | i | i | i | -10 | 0.74 | x | x | x
CC1CN(CC(=O)NCc2ccc(F)cc2)CC(C)O1 (centres undefined) | i | i | i | i | -9 | x | x | x | x
Cn1c(=O)c2[nH]c(Cc3ccsc3)nc2n(C)c1=O | x | x | i | x | x | x | x | x | x
CC[C@]12c3[nH]c4cc(CCC(=O)N(C)C)ccc4c3CCN1C(=O)[C@@H](CC(=O)NCc1cccc(C(F)(F)F)c1)C[C@@H]2C(=O)N1CCN(C(=O)c2ccco2)CC1 | x | x | i | x | x | x | x | x | x
CC(C)(C)c1ccc(OCC(=O)NNC(=S)NC(=O)c2ccco2)c(Br)c1 | i | i | i | 56* | -13 | x | i | i | i
Nc1nc(=S)[nH]c2c1C1(CCCCC1)Cc1ccccc1-2 | i | i | i | i | -3 | -0.41 | x | x | x
CC(c1ccccc1)n1c(SCC(=O)N2CC(=O)Nc3ccccc32)nc2ccccc2c1=O (centres undefined) | -9* | i | i | i | -6 | 2.1 | 36%* | i | i
COc1cccc(C(=O)NCC(c2ccco2)N2CCc3ccccc3C2)c1 (centres undefined) | -10* | i | i | i | -6 | x | 38%* | i | i
CCCn1nnc(NC(=O)c2ccc3ccccc3c2)n1 | i | i | i | i | -11 | -0.019 | x | x | x
O=C(CSc1ncc(C(F)(F)F)cc1Cl)N1CCN(S(=O)(=O)c2ccc3ccccc3c2)CC1 | i | i | i | i | -13 | -0.18 | i | i | i
CN(CCCC1CCCC1)C(=O)c1cc(COc2c(F)cccc2F)on1 | i | i | i | i | -8 | x | i | i | 22%*
CC(C)(C)c1cc(CCC(=O)NNC(=O)c2ccco2)cc(C(C)(C)C)c1O | i | i | i | i | -9 | 0.047 | x | x | x
COCCn1ccc2c(OCC(=O)Nc3ccccc3OC)cccc2c1=O | i | i | i | i | -7 | x | x | x | x
Cc1ccccc1OCc1nc2ccccc2c(=O)n1/N=C/c1cccc([N+](=O)[O-])c1 | -8.8* | i | i | i | -9 | -0.63 | i | i | i
CN(C)CCCN(C(=O)c1ccc(C(=O)c2ccccc2)cc1)c1nc2c(F)cccc2s1 | i | i | i | i | -16 | x | i | i | i
C/C(=N\NC(=S)NCCc1ccccc1)c1ccc(O)cc1O | i | i | i | i | -23 | x | x | x | x
Cc1ccc(S(=O)(=O)Nc2ccccc2C(N)=O)cc1 | i | i | i | i | -11 | -1.1 | x | x | x
O=C1NCCO1 | x | x | i | x | x | x | x | x | x
C=CCOC(=O)C1=C(C)OC(N)=C(C#N)C1c1c(C)nn(-c2ccccc2)c1Cl (centres undefined) | -8.4* | i | -10* | i | -7 | -1.3 | 50%* | i | 34%*
CC(C)n1nc(C(=O)Nc2nnc(SCc3c(Cl)cccc3Cl)s2)c2ccccc2c1=O | i | i | i | i | -15 | x | i | i | i
CCOC(=O)Nc1ccc(C)cc1Br | i | i | i | i | -1 | x | x | x | x
CC1=C(C(=O)OC(C)C)C(c2cccc(F)c2)N2C(=O)C(C)SC2=N1 (centres undefined) | -13* | i | i | i | -14 | x | 56%* | i | 54%*

Source: PubChem
